Each structure is given as a SMILES string.

Series [1] concerns asexual parasites of the chloroquine-sensitive 3D7 strain of P. falciparum. Kind of series: asexual blood stage assay. The format is cell-based. Conditions: Plasmodium falciparum, 3D7, read-out: asexual activity (IC50, text). In a few lines:
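Asexual blood-stage parasites of chloroquine-sensitive P. falciparum 3D7 are tested with test compound in an 11-point dose-response, in duplicate. Each run includes a positive control and a DMSO negative control.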

The next series relates to HepG2 cells. Kind of series: HepG2 cell viability. The format is cell-based. Conditions: highest concentration tested 46 µM. The method, boiled down:
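HepG2 cells are incubated with test compound to measure general cytotoxicity as cell viability. The assay uses an 11-point dose-response in duplicate, with a positive control and a DMSO negative control.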

A further series has as its system malaria transmission. Conditions: mouse model; cited from earlier work.

For the compound `Cn1c(=O)n(-c2cccc(C(F)(F)F)c2)c2c3cc(-c4ccc(N)cc4)ccc3ncc21` [Compound 35], the IC50 in series [1] was under 100 nM.

For `Cn1c(=O)n(-c2cccc(C(F)(F)F)c2)c2c3cc(-c4cccc(N)c4)ccc3ncc21` [Compound 37], the IC50 in series [1] was under 100 nM.

`Cn1c(=O)n(-c2ccc(C#N)cc2)c2c3cc(-c4ccc(N)nc4)ccc3ncc21` [Compound 60]: in the series with HepG2 cells, the “HepG2 cytotoxicity” value is reported as “no measurable HepG2 cytotoxicity”. On to `Nc1ccc(-c2ccc3ncc4ccc(=O)n(-c5cccc(C(F)(F)F)c5)c4c3c2)cn1` [Torin 2], for which the “efficacy for blocking malaria transmission” value in the series with malaria transmission is “efficacy for blocking malaria transmission in a mouse model”.
